Laboratory results taken from publication PMC3891043 (Canadian journal of chemistry, 2011).

Assays:
[1] = Photolysis quantum yields; format: physicochemical
Summary of the method: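 Caged compound (1–9 mmol/L) plus internal standard (caffeine or 4-acetamidophenol) in water, buffer or solvent, in a quartz tube. Irradiated in a Rayonet carousel (two 15 W, 3000 Å Hg lamps), with ferrioxalate actinometry. Aliquots taken every 30 s up to 5 min, diluted and run on C18 LC-MS (water/methanol gradient with ammonium formate/formic acid), three injections each. Quantitation used calibration curves; Φ = concentration change / photons absorbed. 1H NMR in D2O confirmed products.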

[2] = Stern-Volmer quenching with sorbate; format: physicochemical; details: unbuffered 18 MΩ Ultrapure H2O; from KSV with kq assumed kdiff ~ 7.2 × 10^9 s^−1
Summary of the method: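 pHP GABA (0.001–0.01 mol/L) was diluted with potassium sorbate quencher (0–0.1 mol/L) and photolysed under the quantum-yield conditions (Rayonet, 3000 Å, LC-MS quantitation of GABA release). KSV came from Φ0/Φ vs [Q]. Triplet lifetime was obtained from KSV, taking kq as the diffusion rate in water.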

[3] = 300 nm, pH 5.0, ammonium acetate (0.01 mol/L), buffered CH3CN–H2O
[4] = unbuffered 18 MΩ Ultrapure H2O, conversion <2%

Φapp, quantum yield for the appearance of GABA [1, 3]: 0.14 | Φapp, quantum yield for the appearance of rearranged acid [1, 3]: 0.14 | Φdis, quantum yield for the disappearance of pHP GABA [1, 3]: 0.15 | Φapp, quantum yield for the appearance of GABA [1, 4]: 0.15 | Φapp, quantum yield for the appearance of rearranged acid [1, 4]: 0.15 | Φdis, quantum yield for the disappearance of pHP GABA [1, 4]: 0.16
SMILES: NCCCC(=O)OCC(=O)c1ccc(O)c(F)c1.O=C(O)C(F)(F)F [Compound 16, 4-(2-(3-Fluoro-4-hydroxyphenyl)-2-oxoethoxy)-4-oxobutan-1-aminium-2,2,2-trifluoroacetate]
τ^3, triplet lifetime [2]: 3.23 10^−9s
